Compounds with a hit are over-represented: about 1.9% of the library has one in this group of screens.
DENV2 CPE rescue = DENV2-induced cell death inhibition. CPE inhibition, % at 9.99 µM. 1.7% of 350,000 active. DENV2-infected cells, cytopathic effect rescue, plate reader. AID 651640; in the data active = CPE inhibition above about 20%, passing the limit was not always enough; tested in BHK-21 cells;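 also: 0% = median of neutral control wells and 100% = median of positive control wells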
Cneo AK release = Cryptococcus neoformans lysis via adenylate kinase release. lysis activity, % at 15 µM. AID 651654. 0.2% of 360,000 active. C. neoformans lysis, adenylate kinase release luminescence, 4 h; normalised: neutral wells 0, clomiphene wells 100;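 active = mean lysis activity across replicates of at least 80%, whatever share of replicates individually reach that level; inactive = mean lysis activity below 80%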
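Material: C. neoformans cells; Schedule: 4 h static compound exposure, 37 °C, read 1 h post-reagent; Measured by: adenylate kinase release luminescence; Read-out: signal increase indicating cell lysis; Controls: Clomiphene as positive lysis control.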
F508del corr = CFTR F508del correction in bronchial cells. 0.36% of 350,000 active. CFBE cells, YFP halide quenching; stimulated with forskolin plus potentiator P3; % fluorescence drop versus neutral controls. activity (quench increase), % at 7.58 µM. AID 720511;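 active = mean added fluorescence quench of at least 8% versus neutral control, with both replicates also reaching 8%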;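 also: cells transiently co-express mutant CFTR-F508del with the halide-sensitive YFP; corrector assay measuring rescue of mutant channel to the surface after 24 h compound exposure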
XiGFP reactiv = reactivates the inactive X chromosome in mouse fibroblasts | XiGFP mouse fibroblasts, % GFP-positive cells imaging, 3 d; cells co-treated with 5-aza-dC sensitizer; scaled so ellipticine positive control = 100% | activation, % at 7.58 µM | 0.055% of 360,000 active | AID 743238;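 active = mean normalized replicate activation at least 10% and every replicate at or above 10%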;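 also: 0% = median of on-plate neutral control wells and 100% = ellipticine 6 µM median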
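System: 68-5-11 XiGFP fibroblast line | Buffer or medium: DMEM containing 5-aza-dC | Compound: Single point | Times: Compounds 3 days, fix/stain 15 min at room temperature | Benchmarks: Positive control ellipticine, 6 µM final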
FN deposition inh = fibronectin deposition inhibition; AH1F fibroblasts, Alexa488-fibronectin deposition fluorescence, overnight; inhibition, % at 12.6 µM; 0.086% of 350,000 active; AID 743247;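 active = mean inhibition across replicates of 30% or more, regardless of how many single replicates reach that level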;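 also: positive control wells lacked labelled fibronectin entirely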
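Material: AH1F fibroblast monolayer depositing Alexa488-labelled fibronectin into matrix / Amount: 10000 AH1F cells per well / Signal: fluorescence 485/525 nm / Medium: DMEM, 2% serum / Compound: single dose, pinned / Incubation: 1 h cell adhesion before compound, then overnight fibronectin incubation / Reagent: Alexa488-FN, 24 nM final / Read-out: inhibition of fibronectin deposition signal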
PGC1a acetyl inh = PGC1a acetylation modulation, inhibitor mode. U2OS PGC1a acetylation, AlphaScreen anti-acetyl-lysine; with virally co-expressed GCN5 acetyltransferase. inhibition, % at 15.6 µM. 0.17% of 350,000 active;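 active = every replicate shows inhibition of at least 40%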;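 also: 0% = neutral control wells and 100% = positive control wells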
* hit, by the source's call; ? = inconclusive; / = not tested or not shown.

SMILES	DENV2 CPE rescue	Cneo AK release	F508del corr	XiGFP reactiv	FN deposition inh	PGC1a acetyl inh
CC(=O)c1sc(NC(=O)c2oc3ccc(F)cc3c2C)nc1C	21.4*	-2.3	3.2	-0.1	-25.5	1.2
O=C(Nc1ccc2c(c1)[C@@H]1C[C@@H](CC(=O)N3CCCCC3)O[C@H](CO)[C@@H]1O2)C1CCOCC1	-3.4	57.8	-0.2	0.1	/	-20.1
Cc1ccc(-c2nn(-c3ccccc3)cc2C(=O)N2CCN(c3ccccn3)CC2)cc1	11.8	/	15.2*	-0.1	/	/
CC(=O)NC(c1cccc(F)c1)c1nc(-c2cccc(C(=O)O)c2)cs1 (configuration not stated)	7.0	0.9	3.2	0.1	-6.0	-13.0
CCN1/C(=C\c2ccc3cc(C)ccc3[n+]2CC)Sc2cc(C)c(C)cc21	-0.2	-5.7	61.8*	77.2*	-0.2	/
COc1ccc(S(=O)(=O)N(C)C[C@@H]2Oc3c(NS(=O)(=O)c4ccc(C)cc4)cccc3C(=O)N([C@@H](C)CO)C[C@@H]2C)cc1	16.0	-6.7	2.2	-1.1	/	10.2
C[C@H](CO)N1C[C@H](C)[C@H](CN(C)C(=O)Nc2ccc3c(c2)OCO3)Oc2ccc(NC(=O)Nc3ccccc3)cc2C1=O	/	/	-2.2	-1.2	/	3.7
COc1ccc(-c2ccc3c(c2)S(=O)(=O)c2cccc(C(=O)NCCOc4ccccc4Cl)c2C3=O)cc1OC	21.9*	0.5	0.5	0.1	-9.5	-0.2
CC(C)C[C@H]1CNC(=O)C(=O)N1C[C@@H]1CCCN1C[C@H](CC(C)C)N1C[C@H](Cc2ccccc2)N(CCc2ccccc2)C(=O)C1=O	-3.9	/	1.8	0.2	-5.6	/
COc1ccc(CN(C)Cc2nc(Cc3ccccc3Cl)no2)cc1OC	-3.3	3.8	2.0	33.1*	6.3	-1.2
O=C(C[C@H]1C[C@H]2c3cc(NC(=O)Nc4ccccc4)ccc3O[C@H]2[C@H](CO)O1)NCC1CC1	2.8	-1.2	1.8	0.1	0.8	-6.6
COc1cccc2cc(C(=O)NCCN3CCOCC3)c(=O)oc12	5.8	3.1	9.6*	0.0	0.7	/
COc1ccccc1S(=O)(=O)Nc1ccc2c(c1)OC[C@@H](C)NC[C@@H](C)[C@@H](OC)CN(C)C2=O	13.0	-1.8	-3.7	-0.1	-1.2	-1.3
COc1ccccc1NC(=O)N[C@@H]1CC[C@@H](CC(=O)N2CCC(Cc3ccccc3)CC2)O[C@H]1CO	4.6	-1.4	-2.7	0.4	-2.1	-2.2
Cc1c(Cl)cccc1NC(=S)NCCc1ccc(Cl)cc1	4.1	113.1*	0.2	0.0	9.8	-10.5
C[C@H](CO)N1C[C@H](C)[C@H](CN(C)C(=O)Nc2ccc(C(F)(F)F)cc2)OCCCC[C@H](C)Oc2ccc(NS(=O)(=O)c3ccc(F)cc3)cc2C1=O	82.0*	-1.3	4.2	0.0	-1.3	6.9
N#CC(C#N)=C1C=CC=CN1/C(=C\c1ccco1)C(=O)c1ccc(-c2ccccc2)cc1	/	/	/	15.1*	-22.8	/
COc1cccc(-c2ccc([C@@H]3[C@@H](CO)N4CCCCN(C(=O)c5ccc(F)cc5)C[C@H]34)cc2)c1	42.8*	2.2	2.7	0.3	/	-15.8
C[C@@H]1CN([C@@H](C)CO)C(=O)CCCn2nncc2CO[C@H]1CN(C)Cc1ccc(C(=O)O)cc1	-7.2	/	-1.2	-0.1	-3.1	11.7
C[C@H]1CCCCO[C@@H](CN(C)C(=O)c2ccccc2)[C@@H](C)CN([C@@H](C)CO)C(=O)c2cc(NC(=O)Nc3ccc(F)cc3)ccc2O1	22.4*	-1.0	4.4	0.1	13.1	?
CCOc1ccc(C(=O)NCC(=O)N2CCCCCCC2)cc1	22.2*	-0.3	-0.1	0.0	4.7	-7.6
CO[C@@H]1CN(C)C(=O)c2ccc(NC(=O)C3CCOCC3)cc2OC[C@H](C)NC[C@H]1C	5.1	0.3	-0.4	0.0	-15.0	7.6
C[C@@H]1CN([C@H](C)CO)C(=O)CCCn2nncc2CO[C@H]1CN(C)S(=O)(=O)c1cn(C)cn1	16.2	1.0	0.5	0.2	-0.5	105.5*
CCNC(=O)C[C@@H]1C=C[C@H](NC(=O)C2CC2)[C@H](CO)O1	0.2	-1.1	-3.1	-0.1	-5.4	3.0
CC(C)[C@@H]1C(=O)N[C@H](c2ccccc2)CC=CC[C@@H](C)Oc2ccccc2C(=O)N1C (mixture of isomers)	/	/	/	0.0	0.6	/
SMILES	DENV2 CPE rescue	Cneo AK release	F508del corr	XiGFP reactiv	FN deposition inh	PGC1a acetyl inh
CC(=O)N(C)C[C@H]1Oc2ncc(C#Cc3ccccc3)cc2C(=O)N([C@H](C)CO)C[C@H]1C	48.3*	-0.5	-1.4	2.0	/	3.5
CN(C)CC(O)c1ccc(C=Cc2ccc(Cl)cc2)cc1 (configuration not stated)	-2.8	6.2	1.7	0.2	1.7	50.6*
NC(=O)CC(NC(=O)c1cccc(Br)c1)c1ccc(NCCN2CCOCC2)c([N+](=O)[O-])c1 (configuration not stated)	29.2*	/	-2.4	0.1	-1.8	/
CO[C@H]1CN(C)C(=O)c2ccc(NC(C)=O)cc2OC[C@@H](C)N(Cc2ccccn2)C[C@H]1C	-8.4	-3.3	2.0	0.4	-15.4	9.1
C[C@H]1CN([C@@H](C)CO)C(=O)Cc2cc(NS(=O)(=O)c3ccc(F)cc3)ccc2O[C@@H]1CN(C)C(=O)Nc1ccc(C(F)(F)F)cc1	-2.4	0.0	-1.2	0.0	/	-3.3
COc1cc(C2Nc3cccc4cccc(c34)N2)ccc1OC(C)=O	/	-1.3	/	/	/	56.2*
C[C@H](CO)N1C[C@H](C)[C@H](CN(C)Cc2ccc(C(F)(F)F)cc2)Oc2c(NC(=O)c3ccncc3)cccc2C1=O	2.9	-4.0	-1.0	-0.2	9.6	10.2
O=C(O)C[C@@H]1CC[C@@H]2[C@H](COC[C@@H](O)CN2S(=O)(=O)c2ccc(F)cc2)O1	4.6	2.5	-2.0	0.4	4.2	-9.8
COc1cc(-c2cnc3c(NC(C)=O)cc(-c4ccccc4CN(C)C)cn23)cc(OC)c1OC	24.9*	-0.1	-3.0	0.5	2.2	-50.3
CC(=O)N1[C@H](CO)[C@@H](c2ccc(-c3ccccc3)cc2)[C@@H]1CNC(=O)C1CC1	3.6	1.0	-3.8	0.0	-10.8	3.5
Cc1noc(C)c1NC(=O)Nc1ccc2c(c1)C(=O)N([C@@H](C)CO)C[C@@H](C)[C@H](CN(C)C)OCCCC[C@@H](C)O2	15.7	-4.3	0.1	-0.8	/	8.7
C[C@H](CO)N1C[C@H](C)[C@@H](CN(C)C(=O)c2ccccc2)OCCCC[C@H](C)Oc2ccc(NC(=O)c3ccncc3)cc2C1=O	6.2	-1.0	-2.2	0.0	/	17.8
